PMC5161045 (Journal of Antimicrobial Chemotherapy, 2016)
Values after ≈ are worked out from the molar mass of the structure shown. Ends that are not written are not given here.

What was measured:
[1] = test system: S. aureus DA30559 (cycled with WGH); assay: MIC of antibiotics by Etest; assay type: cell-based; conditions: Staphylococcus aureus
Procedure, shortened: (§1)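 Strains were grown overnight with shaking at 37°C in Mueller–Hinton II broth and diluted to ∼10⁸ cfu/mL in the same broth. They were swabbed onto Mueller–Hinton II agar, an antibiotic Etest strip was applied, and plates were incubated at 37°C for 18–20 h. MIC is the lowest concentration with no visible growth, taken as the consensus of ≥2 independent determinations. Increases over WT were graded 2–5-fold or >5-fold, and EUCAST v5.0 breakpoints were used.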

[2] = test system: S. aureus DA30557 (cycled with WGH); assay: MIC of antibiotics by Etest; assay type: cell-based, Staphylococcus aureus; conditions: for MIC: Staphylococcus aureus
Procedure, shortened: as §1

[3] = test system: S. aureus DA36424 (cycled with LL-37 and WGH); assay: MIC of antibiotics by Etest; assay type: cell-based; conditions: Staphylococcus aureus
Procedure, shortened: as §1

[4] = test system: S. aureus DA35920 (cycled with PR-39); assay: MIC of antibiotics by Etest; assay type: cell-based; conditions: Staphylococcus aureus
Procedure, shortened: as §1

[5] = test system: S. aureus DA30560 (cycled with no peptide); assay: MIC of antibiotics by Etest; assay type: cell-based; conditions: Staphylococcus aureus
Procedure, shortened: as §1

[6] = test system: S. aureus DA29677 (cycled with LL-37); assay: MIC of antibiotics by Etest; assay type: cell-based; conditions: Staphylococcus aureus
Procedure, shortened: as §1

[7] = test system: S. aureus DA28823 (WT); assay: MIC of antibiotics by Etest; assay type: cell-based; conditions: Staphylococcus aureus
Procedure, shortened: as §1

[8] = test system: S. aureus DA29680 (cycled with LL-37); assay: MIC of antibiotics by Etest; assay type: cell-based; conditions: Staphylococcus aureus
Procedure, shortened: as §1

[9] = test system: S. aureus DA37296 (cycled with PR-39); assay: MIC of antibiotics by Etest; assay type: cell-based; conditions: Staphylococcus aureus
Procedure, shortened: as §1

[10] = test system: seven AMP-resistant S. aureus mutants; assay: MIC of antibiotics by Etest, summary over mutants; assay type: cell-based, Staphylococcus aureus; conditions: Mueller–Hinton medium; for number of AMP-resistant mutants with reduced/diminished susceptibility: of seven mutants
Procedure, shortened: as §1

[11] = test system: S. aureus DA29677; assay: Bacterial cell survival assay with human defensins; assay type: cell-based, Staphylococcus aureus; conditions: strain DA29677, NaPB pH 7.4, exponential phase cells, 37°C, 2 h
Procedure, shortened: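 Exponential-phase cells: overnight TSB culture diluted 1:100 in pre-warmed TSB, shaken 2 h at 37°C, washed once and resuspended in 10 mM sodium phosphate pH 7.4. Diluted to 0.69−4.7 × 10⁴ cfu/mL and exposed to hBD3 at 1 μM or other β-defensins at 10 μM, shaking in a sealed humidified container at 37°C for 2 h. Cells were plated on TSA for cfu. % survival = cfu with peptide/cfu without peptide × 100. Detection limit 1% survival. Mean ± SEM of ≥3 independent determinations.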

[12] = Solubility limit in MIEM; assay type: physicochemical; conditions: in MIEM (mammalian ionic environment medium, without NaCl, pH 7.4)

Compound: O=C(N[C@H](CO)[C@H](O)c1ccc([N+](=O)[O-])cc1)C(Cl)Cl [CHL, chloramphenicol]
- MIC [1]: 4 µg/mL
- MIC [2]: 4 µg/mL
- MIC [3]: 4 µg/mL
- MIC [4]: 3 µg/mL
- MIC [5]: 4 µg/mL
- MIC [6]: 6 µg/mL
- MIC [7]: 4 µg/mL
- MIC [8]: 4 µg/mL
- MIC [9]: 6 µg/mL

Compound: CNC(C)C1CCC(N)C(OC2C(N)CC(N)C(OC3OCC(C)(O)C(NC)C3O)C2O)O1 (stereo not shown) [GEN, gentamicin]
- MIC [1]: 0.38 µg/mL
- MIC [2]: 1 µg/mL
- increase in MIC ([2]; strain DA30557 (passaged with WGH), relative to WT, Etest): 8 fold
- MIC [3]: 0.19 µg/mL
- MIC [4]: 0.25 µg/mL
- MIC [5]: 0.125 µg/mL
- MIC [6]: 0.094 µg/mL
- MIC [7]: 0.125 µg/mL
- MIC [8]: 0.094 µg/mL
- MIC [9]: 0.5 µg/mL
- number of AMP-resistant mutants with reduced/diminished susceptibility [10]: Four of seven

Compound: C[C@H]1c2cccc(O)c2C(=O)C2=C(O)[C@]3(O)C(=O)C(C(N)=O)=C(O)[C@@H](N(C)C)[C@@H]3[C@@H](O)[C@@H]21 [DOX, doxycycline]
- MIC [1]: 0.125 µg/mL
- MIC [2]: 0.094 µg/mL
- MIC [3]: 0.25 µg/mL
- MIC [4]: 0.094 µg/mL
- MIC [6]: 0.125 µg/mL
- MIC [8]: 0.094 µg/mL
- MIC [9]: 0.125 µg/mL

Compound: CCO/N=C(\C(=O)N[C@@H]1C(=O)N2C(C(=O)[O-])=C(Sc3nc(-c4cc[n+](C)cc4)cs3)CS[C@H]12)c1nsc(N)n1 [CFT, ceftaroline]
- MIC [1]: 0.38 µg/mL
- MIC [2]: 0.38 µg/mL
- MIC [3]: 0.38 µg/mL
- MIC [4]: 0.19 µg/mL
- MIC [5]: 0.25 µg/mL
- MIC [6]: 0.19 µg/mL
- MIC [7]: 0.25 µg/mL
- MIC [8]: 0.25 µg/mL
- MIC [9]: 0.25 µg/mL

Compound: CN(C)c1cc(NC(=O)CNC(C)(C)C)c(O)c2c1C[C@H]1C[C@H]3[C@H](N(C)C)C(O)=C(C(N)=O)C(=O)[C@@]3(O)C(O)=C1C2=O [TGC, tigecycline]
- MIC [1]: 0.094 µg/mL
- MIC [2]: 0.094 µg/mL
- MIC [3]: 0.19 µg/mL
- MIC [4]: 0.125 µg/mL
- MIC [5]: 0.094 µg/mL
- MIC [6]: 0.094 µg/mL
- MIC [7]: 0.094 µg/mL
- MIC [8]: 0.19 µg/mL
- MIC [9]: 0.125 µg/mL
- number of AMP-resistant mutants with reduced/diminished susceptibility [10]: two of seven

Compound: teicoplanin [TEC]
- susceptibility of all seven AMP-resistant mutants relative to WT (in words) [10]: diminished susceptibility

Compound: CN[C@H](CC(C)C)C(=O)N[C@H]1C(=O)N[C@@H](CC(N)=O)C(=O)N[C@H]2C(=O)N[C@H]3C(=O)N[C@H](C(=O)N[C@H](C(=O)O)c4cc(O)cc(O)c4-c4cc3ccc4O)[C@H](O)c3ccc(c(Cl)c3)Oc3cc2cc(c3O[C@@H]2O[C@H](CO)[C@@H](O)[C@H](O)[C@H]2O[C@H]2C[C@](C)(N)[C@H](O)[C@H](C)O2)Oc2ccc(cc2Cl)[C@H]1O [VAN, vancomycin]
- MIC [1]: 1.5 µg/mL
- MIC [2]: 2 µg/mL
- MIC [3]: 2 µg/mL
- MIC [4]: 2 µg/mL
- MIC [5]: 1.5 µg/mL
- MIC [6]: 2 µg/mL
- MIC [7]: 1.5 µg/mL
- MIC [8]: 2 µg/mL
- MIC [9]: 2 µg/mL
- susceptibility of all seven AMP-resistant mutants relative to WT (in words) [10]: little to no change in susceptibility

Compound: DHYNCVSSGGQCLYSACPIFTKIQGTCYRGKAKCCK (also: bicyclic or more (positions not given here)) [hBD1]
- resistance to human β-defensin, relative to WT (in words) ([11]; 10 μM peptide): increased resistance

Compound: CCC[C@@H]1C[C@@H](C(=O)N[C@@H]([C@H]2O[C@H](SC)[C@H](O)[C@@H](O)[C@H]2O)[C@H](C)Cl)N(C)C1 [CLI, clindamycin]
- MIC [1]: 0.064 µg/mL
- MIC [2]: 0.064 µg/mL
- MIC [3]: 0.125 µg/mL
- MIC [4]: 0.094 µg/mL
- MIC [5]: 0.094 µg/mL
- MIC [6]: 0.047 µg/mL
- MIC [7]: 0.094 µg/mL
- MIC [8]: 0.094 µg/mL
- MIC [9]: 0.125 µg/mL

Compound: CC(=O)NC[C@H]1CN(c2ccc(N3CCOCC3)c(F)c2)C(=O)O1 [LZD, linezolid]
- MIC [1]: 1 µg/mL
- MIC [2]: 2 µg/mL
- MIC [3]: 2 µg/mL
- MIC [4]: 1 µg/mL
- MIC [5]: 2 µg/mL
- MIC [6]: 1.5 µg/mL
- MIC [7]: 2 µg/mL
- MIC [8]: 1.5 µg/mL
- MIC [9]: 2 µg/mL

Compound: CC[C@H]1OC(=O)[C@H](C)[C@@H](O[C@H]2C[C@@](C)(OC)[C@@H](O)[C@H](C)O2)[C@H](C)[C@@H](O[C@@H]2O[C@H](C)C[C@H](N(C)C)[C@H]2O)[C@](C)(O)C[C@@H](C)C(=O)[C@H](C)[C@@H](O)[C@]1(C)O [ERY, erythromycin]
- MIC [1]: 0.125 µg/mL
- MIC [2]: 0.125 µg/mL
- MIC [3]: 0.25 µg/mL
- MIC [4]: 0.38 µg/mL
- MIC [5]: 0.19 µg/mL
- MIC [6]: 0.19 µg/mL
- MIC [7]: 0.19 µg/mL
- MIC [8]: 0.19 µg/mL
- MIC [9]: 0.38 µg/mL
- number of AMP-resistant mutants with reduced/diminished susceptibility [10]: two of seven

Compound: GIGDPVTCLKSGAICHPVFCPRRYKQIGTCGLPGTKCCKKP (also: bicyclic or more (positions not given here)) [hBD2]
- resistance to human β-defensin, relative to WT (in words) ([11]; 10 μM peptide): increased resistance

Compound: CO[C@H]1/C=C/O[C@@]2(C)Oc3c(C)c(O)c4c(O)c(c(/C=N/N5CCN(C)CC5)c(O)c4c3C2=O)NC(=O)/C(C)=C\C=C\[C@H](C)[C@H](O)[C@@H](C)[C@@H](O)[C@@H](C)[C@H](OC(C)=O)[C@@H]1C [RIF, rifampicin]
- MIC [1]: 0.016 µg/mL
- MIC [2]: 0.012 µg/mL
- MIC [3]: 0.012 µg/mL
- MIC [4]: 0.016 µg/mL
- MIC [5]: 0.012 µg/mL
- MIC [6]: 0.008 µg/mL
- MIC [7]: 0.012 µg/mL
- MIC [8]: 0.012 µg/mL
- MIC [9]: 0.008 µg/mL

Compound: polymyxin B [PMB]
- number of AMP-resistant mutants with reduced/diminished susceptibility [10]: three of seven

Compound: CN(C)[C@@H]1C(O)=C(C(N)=O)C(=O)[C@@]2(O)C(O)=C3C(=O)c4c(O)cccc4[C@@](C)(O)[C@H]3C[C@@H]12 [TET, tetracycline]
- MIC [1]: 0.19 µg/mL
- MIC [2]: 0.25 µg/mL
- MIC [3]: 0.25 µg/mL
- MIC [4]: 0.125 µg/mL
- MIC [5]: 0.094 µg/mL
- MIC [6]: 0.19 µg/mL
- MIC [7]: 0.094 µg/mL
- MIC [8]: 0.25 µg/mL
- MIC [9]: 0.19 µg/mL
- number of AMP-resistant mutants with reduced/diminished susceptibility [10]: six of seven

Compound: CC[C@H](C)[C@H](NC(=O)[C@H](CCCCN)NC(=O)[C@H](CCC(=O)O)NC(=O)[C@H](CCCCN)NC(=O)[C@H](CO)NC(=O)[C@H](CCCCN)NC(=O)[C@H](CCCNC(=N)N)NC(=O)[C@H](Cc1ccccc1)NC(=O)[C@H](Cc1ccccc1)NC(=O)[C@H](CC(=O)O)NC(=O)CNC(=O)[C@H](CC(C)C)NC(=O)[C@@H](N)CC(C)C)C(=O)NCC(=O)N[C@@H](CCCCN)C(=O)N[C@@H](CCC(=O)O)C(=O)N[C@@H](Cc1ccccc1)C(=O)N[C@@H](CCCCN)C(=O)N[C@@H](CCCNC(=N)N)C(=O)N[C@H](C(=O)N[C@H](C(=O)N[C@@H](CCC(N)=O)C(=O)N[C@@H](CCCNC(=N)N)C(=O)N[C@H](C(=O)N[C@@H](CCCCN)C(=O)N[C@@H](CC(=O)O)C(=O)N[C@@H](Cc1ccccc1)C(=O)N[C@@H](CC(C)C)C(=O)N[C@@H](CCCNC(=N)N)C(=O)N[C@@H](CC(N)=O)C(=O)N[C@@H](CC(C)C)C(=O)N[C@H](C(=O)N1CCC[C@H]1C(=O)N[C@@H](CCCNC(=N)N)C(=O)N[C@H](C(=O)N[C@@H](CCC(=O)O)C(=O)N[C@@H](CO)C(=O)O)[C@@H](C)O)C(C)C)[C@@H](C)CC)C(C)C)[C@@H](C)CC [LL-37]
- solubility limit [12]: ~550 µg/mL (≈ 122 µM)

Compound: GIINTLQKYYCRVRGGRCAVLSCLPKEEQIGKCSTRGRKCCRRKK (also: bicyclic or more (positions not given here)) [hBD3]
- resistance to human β-defensin, relative to WT (in words) ([11]; 1 μM peptide): increased resistance
